ChEMBL document CHEMBL1817612, “Inhibitory potential of chemical substitutions at bioinspired sites of β-D-galactopyranose on neoglycoprotein/cell surface binding of two classes of medically relevant lectins” (Bioorg Med Chem, 2011)
Active and inactive are the calls of the source. No cut-off for these calls is given here.

Experiments:
[1] = molecular target: Galectin-9 (Homo sapiens) (UniProt O00182); assay: Ratio IC50 for lactose to compound for galectin-9 binding to biotinylated neoglycoprotein with p-isothiocyanatophynyl lactoside assessed as lectin-neoglycoprotein complex formation after 1 hr by spectrophotometrically relative to lactose
Outline: (§1)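 Lactosylated BSA (p-isothiocyanatophenyl lactoside, about 26 sugars per carrier) was adsorbed to wells from PBS overnight at 4 °C. Biotinylated lectin, at a concentration from titration, was incubated 1 h at 37 °C with up to nine compound concentrations. Bound lectin was read spectrophotometrically. Glycocluster concentration was normalized to sugar content, and lactose served as internal reference. Triplicates were run in up to five series.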

[2] = tested on: SW480; assay: (§2) Cytotoxicity against human SW480 cells assessed as cell viability at 2 mM after 48 hrs by MTT assay; assay type: cell-based; conditions: sw480, 48 h, 2000 µM
Outline: (§3)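 SW480 human colon adenocarcinoma cell aliquots were cultured 48 h with no addition (control) or with test compound added to the medium at 1, 2, 5 or 10 mM. Galactose and lactose were run as controls. Growth was read spectrophotometrically with MTT (0.5 mg/ml) and expressed relative to the untreated control. Triplicates were run in three independent series.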

[3] = Cytotoxicity against human SW480 cells assessed as growth inhibition at 5 mM after 48 hrs by MTT assay; assay type: cell-based; conditions: read-out: GI; outline: as §3
[4] = tested on: Viscum album; assay: Ratio IC50 for lactose to compound for Viscum album agglutinin binding to biotinylated neoglycoprotein with p-isothiocyanatophynyl lactoside assessed as lectin-neoglycoprotein complex formation after 1 hr by spectrophotometric analysis; outline: as §1
[5] = molecular target: Galectin-1 (Homo sapiens) (UniProt P09382); assay: Ratio IC50 for lactose to compound for galectin-1 binding to biotinylated neoglycoprotein with p-isothiocyanatophynyl lactoside assessed as lectin-neoglycoprotein complex formation after 1 hr by spectrophotometric analysis; outline: as §1
[6] = molecular target: Galectin-3 (Homo sapiens) (UniProt P17931); assay: Ratio IC50 for lactose to compound for galectin-3 binding to biotinylated neoglycoprotein with p-isothiocyanatophynyl lactoside assessed as lectin-neoglycoprotein complex formation after 1 hr by spectrophotometric analysis; outline: as §1
[7] = molecular target: T1, Galectin-8 (Homo sapiens) (UniProt O00214); assay: Ratio IC50 for lactose to compound for galectin-8 binding to biotinylated neoglycoprotein with p-isothiocyanatophynyl lactoside assessed as lectin-neoglycoprotein complex formation after 1 hr by spectrophotometric analysis; outline: as §1
T1 sequence (whole entry): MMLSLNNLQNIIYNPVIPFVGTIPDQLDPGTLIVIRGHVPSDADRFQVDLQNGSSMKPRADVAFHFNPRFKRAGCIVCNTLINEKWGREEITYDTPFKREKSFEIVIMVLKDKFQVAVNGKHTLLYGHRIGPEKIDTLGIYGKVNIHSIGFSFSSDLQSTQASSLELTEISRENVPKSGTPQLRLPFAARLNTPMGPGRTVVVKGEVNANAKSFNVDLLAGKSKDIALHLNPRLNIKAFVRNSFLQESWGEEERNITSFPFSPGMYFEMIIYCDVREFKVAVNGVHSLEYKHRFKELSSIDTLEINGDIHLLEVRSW

[8] = tested on: Jurkat; assay: Inhibition of Viscum album agglutinin binding to biotinylated lectin at cell surface of human Jurkat T-cells at 2.5 ug/ml by fluorometric analysis; assay type: cell-based
Outline: (§4)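 Biotinylated mistletoe lectin (VAA, purified from dried leaves on lactosylated Sepharose) was bound to 5 × 10⁴ Jurkat cells per assay at 2.5 µg/ml, with or without compound. Staining was detected with a fluorescent second-step reagent by flow cytometry, as percent positive cells and mean fluorescence intensity. Controls were lactose/galactose, non-cognate sugars for osmolarity, and omission of labeled lectin.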

[9] = molecular target: Galectin-3 (Homo sapiens) (UniProt P17931); assay: Inhibition of galectin-3 binding to biotinylated lectin at cell surface of human Jurkat T-cells at 1 mM by fluorometric analysis relative to lactose; assay type: cell-based
Outline: (§5)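 Recombinant biotinylated galectin-3, at a concentration set by titration, was bound to 5 × 10⁴ Jurkat or SW480 cells per assay, with or without compound. Lactose was run in parallel as reference. A fluorescent second-step reagent gave percent positive cells and mean fluorescence intensity by flow cytometry. Negative controls omitted labeled lectin, and non-cognate sugars served as osmolarity controls.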

[10] = molecular target: T1, Galectin-8 (Homo sapiens); assay: (§6) Inhibition of galectin-8 binding to biotinylated lectin at cell surface of human SW480 cells at 2 mM by fluorometric analysis; assay type: cell-based
Outline: (§7)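 Biotinylated recombinant galectin-8 (1 µg/ml) or galectin-9 (40 µg/ml) was bound to 5 × 10⁴ SW480 cells per assay, with or without compound at 2 mM. Lactose was run in parallel. Staining via a fluorescent second-step reagent was quantified as percent positive cells and mean fluorescence intensity. Controls were omission of lectin and non-cognate sugars.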

[11] = molecular target: Galectin-9 (Homo sapiens) (UniProt O00182); assay: Inhibition of galectin-9 binding to biotinylated lectin at cell surface of human SW480 cells at 2 mM by fluorometric analysis; assay type: cell-based; outline: as §7
[12] = tested on: Jurkat; assay: Inhibition of Viscum album agglutinin binding to biotinylated lectin at cell surface of human Jurkat T-cells at 1 mM by fluorometric analysis; assay type: cell-based; outline: as §4
[13] = molecular target: Galectin-3 (Homo sapiens) (UniProt P17931); assay: Inhibition of galectin-3 binding to biotinylated lectin at cell surface of human Jurkat T-cells at 2 mM by fluorometric analysis; assay type: cell-based; outline: as §5
[14] = as §2; assay type: cell-based; conditions: SW480 cells, read-out: GI; outline: as §3
[15] = Cytotoxicity against human SW480 cells assessed as growth inhibition at 1 mM after 48 hrs by MTT assay; assay type: cell-based; conditions: read-out: GI; outline: as §3
[16] = molecular target: Galectin-8 (Homo sapiens) (UniProt O00214); assay: as §6; assay type: cell-based; outline: as §7; remark: listed apart in the source
[17] = molecular target: Galectin-3 (Homo sapiens) (UniProt P17931); assay: Inhibition of galectin-3 binding to biotinylated lectin at cell surface of human Jurkat T-cells at 100 uM by fluorometric analysis; assay type: cell-based; outline: as §5
[18] = molecular target: Galectin-3 (Homo sapiens) (UniProt P17931); assay: Inhibition of galectin-3 binding to biotinylated lectin at cell surface of human SW480 cells at 100 uM by fluorometric analysis; assay type: cell-based; outline: as §5
[19] = molecular target: Galectin-3 (Homo sapiens) (UniProt P17931); assay: Inhibition of galectin-3 binding to biotinylated lectin at cell surface of human Jurkat T-cells at 15 uM by fluorometric analysis; assay type: cell-based; outline: as §5
[20] = molecular target: Galectin-3 (Homo sapiens) (UniProt P17931); assay: Inhibition of galectin-3 binding to biotinylated lectin at cell surface of human SW480 cells at 15 uM by fluorometric analysis; assay type: cell-based; outline: as §5

Chain of Galectin-9 (Homo sapiens) (O00182 whole entry): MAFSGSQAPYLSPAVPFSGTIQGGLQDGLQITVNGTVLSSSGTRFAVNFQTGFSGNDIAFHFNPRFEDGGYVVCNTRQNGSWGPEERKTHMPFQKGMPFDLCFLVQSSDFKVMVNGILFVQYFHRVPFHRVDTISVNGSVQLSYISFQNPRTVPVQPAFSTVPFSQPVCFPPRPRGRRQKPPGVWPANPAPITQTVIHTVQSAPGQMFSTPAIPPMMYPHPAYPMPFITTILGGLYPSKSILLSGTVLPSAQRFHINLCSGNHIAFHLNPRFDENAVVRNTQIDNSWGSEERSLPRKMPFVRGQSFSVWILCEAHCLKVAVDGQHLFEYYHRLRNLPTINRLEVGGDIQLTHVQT
Chain of Galectin-3 (Homo sapiens) (P17931 whole entry): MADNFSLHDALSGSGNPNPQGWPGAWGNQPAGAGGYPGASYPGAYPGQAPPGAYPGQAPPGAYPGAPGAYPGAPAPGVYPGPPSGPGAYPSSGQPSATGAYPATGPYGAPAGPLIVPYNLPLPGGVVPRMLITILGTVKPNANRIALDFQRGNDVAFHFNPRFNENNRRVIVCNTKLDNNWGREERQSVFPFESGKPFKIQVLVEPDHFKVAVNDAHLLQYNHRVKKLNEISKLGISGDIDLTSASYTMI
Chain of Galectin-1 (Homo sapiens) (P09382 whole entry): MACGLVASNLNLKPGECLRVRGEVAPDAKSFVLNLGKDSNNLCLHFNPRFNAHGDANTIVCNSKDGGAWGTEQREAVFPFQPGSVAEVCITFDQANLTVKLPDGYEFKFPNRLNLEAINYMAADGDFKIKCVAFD

**Q.** For `O=S(=O)(O)OCc1cn([C@H]2[C@@H](O)[C@@H](CO)O[C@@H](Sc3nc4ccccc4s3)[C@@H]2O)nn1`, which Ratio IC50 [1] is on record?
**A.** 1.4

**Q.** With `C/C=C/[C@@H]1O[C@H](CO)[C@H](O)[C@H](O)[C@H]1O` as the compound, how does the Activity [2] read?
**A.** Non-toxic

**Q.** What about the inhibition at 48 h, 5000 µM [3] of the same compound?
**A.** 50%

**Q.** What does the source list for `O=C(CCSCCC(F)(F)C(F)(F)C(F)(F)C(F)(F)C(F)(F)C(F)(F)C(F)(F)C(F)(F)F)NC(CO[C@@H]1O[C@H](CO)[C@H](O)[C@H](O)[C@H]1O)(CO[C@@H]1O[C@H](CO)[C@H](O)[C@H](O)[C@H]1O)CO[C@@H]1O[C@H](CO)[C@H](O)[C@H](O)[C@H]1O`?
**A.** Ratio IC50 [4]: 2.2; Ratio IC50 [5]: 1.8; Ratio IC50 [6]: 6.2; Ratio IC50 [7]: 4.6; Ratio IC50 [1]: 5.1; inhibition [8]: Active; fold change (FC) [9]: 7; inhibition [10]: Active; inhibition [11]: Active

**Q.** For `OC[C@@H]1O[C@H](C/C=C/c2cccc(/C=C/C[C@@H]3O[C@H](CO)[C@H](O)[C@H](O)[C@H]3O)c2)[C@@H](O)[C@H](O)[C@@H]1O`, which Ratio IC50 [4] is on record?
**A.** 1.9

**Q.** Which Activity [2] does the source give for `COc1ccc(C(=O)Nc2nc(C)c([C@@H]3O[C@H](CO)[C@H](O)[C@H](O)[C@H]3O)s2)cc1` here?
**A.** Non-toxic

**Q.** What about the inhibition at 48 h, 5000 µM [3] of the same compound?
**A.** 50%

**Q.** Which Ratio IC50 [4] does the source give for `Cc1nc(NC(=O)Cc2ccccc2)sc1[C@@H]1O[C@H](CO)[C@H](O)[C@H](O)[C@H]1O` here?
**A.** 1.3

**Q.** What about the Ratio IC50 [6] of the same compound?
**A.** 1.1

**Q.** And the inhibition [12]?
**A.** Active

**Q.** For `C=C(C[C@@H]1O[C@H](CO)[C@H](O)[C@H](O)[C@H]1O)c1cccc([N+](=O)[O-])c1`, which inhibition [13] is on record?
**A.** inactive

**Q.** Which results are given for `Cc1nc(NS(=O)(=O)c2ccc3ccccc3c2)sc1[C@@H]1O[C@H](CO)[C@H](O)[C@H](O)[C@H]1O`?
**A.** Activity [2]: Non-toxic; inhibition at 48 h, 5000 µM [3]: 50%

**Q.** What does the source list for `O=C(O)c1cn([C@H]2[C@@H](O)[C@@H](CO)O[C@@H](Sc3nc4ccccc4s3)[C@@H]2O)nn1`?
**A.** Ratio IC50 [6]: 1.4; inhibition at 48 h, 2000 µM [14]: 40%; inhibition at 48 h, 1000 µM [15]: 70%

**Q.** Which Ratio IC50 [4] does the source give for `Cc1nc(NC(=O)c2ccccc2)sc1[C@@H]1O[C@H](CO)[C@H](O)[C@H](O)[C@H]1O` here?
**A.** 1.2

**Q.** And the Ratio IC50 [6]?
**A.** 1.3

**Q.** What about the inhibition [12] of the same compound?
**A.** Active

**Q.** What does the source list for `CC(C)(C)C(=O)c1cc(CO[C@@H]2O[C@H](CO)[C@H](O[C@@H]3O[C@H](CO)[C@H](O)[C@H](O)[C@H]3O)[C@H](O)[C@H]2O)on1`?
**A.** Ratio IC50 [6]: 1.6; Ratio IC50 [7]: 2.2; Ratio IC50 [1]: 1.7; inhibition [10]: Active; inhibition [11]: Active

**Q.** Which results are given for `C#CCO[C@H]1[C@@H](O)[C@@H](CO)O[C@@H](Sc2ccccc2C(=O)OC)[C@@H]1O`?
**A.** Ratio IC50 [6]: 1.8; inhibition at 48 h, 1000 µM [15]: 10%

**Q.** What does the source list for LACTOSE, ANHYDROUS?
**A.** inhibition [13]: inactive; inhibition [16]: Active; inhibition [11]: Active; inhibition [17]: Active; inhibition [18]: Active

**Q.** What does the source list for `O=C(NCc1cn([C@@H]2O[C@H](CO)[C@H](O[C@@H]3O[C@H](CO)[C@H](O)[C@H](O)[C@H]3O)[C@H](O)[C@H]2O)nn1)c1cc(C(=O)NCc2cn([C@@H]3O[C@H](CO)[C@H](O[C@@H]4O[C@H](CO)[C@H](O)[C@H](O)[C@H]4O)[C@H](O)[C@H]3O)nn2)cc(C(=O)NCc2cn([C@@H]3O[C@H](CO)[C@H](O[C@@H]4O[C@H](CO)[C@H](O)[C@H](O)[C@H]4O)[C@H](O)[C@H]3O)nn2)c1`?
**A.** Ratio IC50 [4]: 6.2; Ratio IC50 [6]: 8.4; Ratio IC50 [7]: 6.9; Ratio IC50 [1]: 7.7; inhibition [8]: Active; fold change (FC) [9]: 7; inhibition [10]: Active; inhibition [11]: Active; inhibition at 48 h, 2000 µM [14]: 58%; inhibition at 48 h, 1000 µM [15]: 75%; inhibition [19]: Active; inhibition [20]: Active
